# Measurements from ChEMBL document CHEMBL4196178, “Structure-Based Drug Design of Potent Pyrazole Derivatives against Rhinovirus Replication” (J Med Chem, 2018).
# Calls of active or inactive are those of the source. The rule behind the calls is not given here.
# System: not listed separately
# Assay: Selectivity index, ratio of CC50 for human HeLa Rh cells to EC50 for Rhinovirus B14 capsid infected in human HeLa Rh cells
# Format: toxicity, cell-based
# Conditions: read-out: Ratio CC50/EC50
# Outline: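 SI = CC₅₀/EC₅₀ for RV-B14 in HeLa Rh cells, both from the same 3-day 35 °C MTS CPE assay. CC₅₀ was obtained by light-microscope scoring of compound-treated uninfected cells, and EC₅₀ from MTS dose-response. Both values were derived by logarithmic interpolation and reported as median ± median absolute deviation.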
row,Structure (SMILES),selectivity ratio
1,Cn1cc(-c2ccc(C[C@@H](O)c3ccc(-n4cccn4)cc3)c([N+](=O)[O-])c2)cn1,> 136
2,Cn1cc(-c2ccc(C[C@H](O)c3ccc(-n4cccn4)cc3)c([N+](=O)[O-])c2)cn1,> 9770
3,Cn1cc(-c2ccc(C[C@H](O)c3ccc(-n4cncn4)cc3)c([N+](=O)[O-])c2)cn1,> 5700

# System: rhinovirus B14
# Assay: Antiviral activity against Rhinovirus B14 infected in human HeLa Rh cells assessed as reduction in viral replication at 1 uM administered at the time of infection measured after 8 hrs post infection by RT-qPCR analysis
# Format: functional, organism-based
# Conditions: not given
# Outline: (§1)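 HeLa Rh cells adhered overnight, then given 1 µM compound 2 h before, at, or 2, 4 or 6 h after RV-B14 infection. Untreated infected cells served as controls. Cells lysed at 8 h post-infection, DNases heat-inactivated at 75 °C for 15 min. Intracellular viral RNA measured by SYBR one-step qRT-PCR against a gBlock standard series, reported as genome equivalents per sample.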
row,Structure (SMILES),Activity
1,Cn1cc(-c2ccc(C[C@H](O)c3ccc(-n4cccn4)cc3)c([N+](=O)[O-])c2)cn1,Active
2,Cn1cc(-c2ccc(C[C@H](O)c3ccc(-n4cncn4)cc3)c([N+](=O)[O-])c2)cn1,Active

# System: not listed separately
# Assay: Cytotoxicity against human HeLa Rh cells assessed as reduction in cell viability after 3 days by MTS assay
# Format: cell-based
# Conditions: not given
row,Structure (SMILES),CC50 at 72 h
1,Cn1cc(-c2ccc(C[C@@H](O)c3ccc(-n4cccn4)cc3)c([N+](=O)[O-])c2)cn1,> 342 µM
2,Cn1cc(-c2ccc(C[C@H](O)c3ccc(-n4cccn4)cc3)c([N+](=O)[O-])c2)cn1,> 342 µM
3,Cn1cc(-c2ccc(C[C@H](O)c3ccc(-n4cncn4)cc3)c([N+](=O)[O-])c2)cn1,> 342 µM

# System: rhinovirus B14
# Assay: Antiviral activity against Rhinovirus B14 infected in human HeLa Rh cells assessed as reduction in viral replication at 1 uM administered at >= 2 hrs post infection measured after 8 hrs post infection by RT-qPCR analysis
# Format: functional, organism-based
# Conditions: not given
# Outline: as §1
row,Structure (SMILES),Activity
1,Cn1cc(-c2ccc(C[C@H](O)c3ccc(-n4cccn4)cc3)c([N+](=O)[O-])c2)cn1,inactive
2,Cn1cc(-c2ccc(C[C@H](O)c3ccc(-n4cncn4)cc3)c([N+](=O)[O-])c2)cn1,inactive

# System: CHO-K1
# Assay: Genotoxicity in CHOK1 cells assessed as increase in micronucleated cell rates at 1 to 100 uM after 3 hrs in presence of Sprague-Dawley rat S9 fraction and cytokinesis blocking agent cytochalasin B by Giemsa-staining based assay
# Format: toxicity, Cricetulus griseus
# Conditions: chinese hamster, s9, 3 h
# Outline: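 CHO-K1 cells were seeded at 100,000 cells/ml and pre-incubated 24 h. S9 mix from Aroclor 1254-treated male Sprague-Dawley rat liver (1% S9, 0.5 mM G6P, 0.4 mM NADP) was added at 10%, and compound (1–100 μM) was given in duplicate for 3 h at 37 °C. Controls were medium, 1% DMSO and benzo-a-pyrene 5 µg/ml. Cells then had 21 h in 3 µg/ml cytochalasin B and Giemsa staining. Micronuclei were counted in 1000 binucleated cells per well at doses with CI% decrease <55 ± 5%, and compared by χ² test.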
row,Structure (SMILES),Activity
1,Cn1cc(-c2ccc(C[C@H](O)c3ccc(-n4cccn4)cc3)c([N+](=O)[O-])c2)cn1,Non-Toxic
2,Cn1cc(-c2ccc(C[C@H](O)c3ccc(-n4cncn4)cc3)c([N+](=O)[O-])c2)cn1,Non-Toxic

# Target: T1, VP1 capsid protein (Human rhinovirus sp.) (UniProt Q7T664)
# T1 sequence (whole entry): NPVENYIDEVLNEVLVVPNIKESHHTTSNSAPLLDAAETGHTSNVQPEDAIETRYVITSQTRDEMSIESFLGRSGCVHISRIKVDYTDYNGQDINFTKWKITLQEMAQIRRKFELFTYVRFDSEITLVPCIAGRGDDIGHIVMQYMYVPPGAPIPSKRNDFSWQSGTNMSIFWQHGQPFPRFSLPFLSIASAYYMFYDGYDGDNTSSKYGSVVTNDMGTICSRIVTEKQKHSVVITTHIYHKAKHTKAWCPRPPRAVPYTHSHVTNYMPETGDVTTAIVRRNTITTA
# Assay: Inhibition of Rhinovirus B14 capsid infected in human HeLa Rh cells assessed as reduction in viral replication at 1 uM administered 2 hrs before infection measured after 8 hrs post infection by RT-qPCR analysis
# Format: cell-based
# Conditions: not given
# Outline: as §1
row,Structure (SMILES),inhibition
1,Cn1cc(-c2ccc(C[C@H](O)c3ccc(-n4cccn4)cc3)c([N+](=O)[O-])c2)cn1,Active
2,Cn1cc(-c2ccc(C[C@H](O)c3ccc(-n4cncn4)cc3)c([N+](=O)[O-])c2)cn1,Active

# System: CHO-K1
# Assay: Genotoxicity in CHOK1 cells assessed as increase in micronucleated cell rates at 1 to 100 uM after 3 hrs in absence of Sprague-Dawley rat S9 fraction and presence of cytokinesis blocking agent cytochalasin B by Giemsa-staining based assay
# Format: toxicity, Cricetulus griseus
# Conditions: chinese hamster, cho-k1, 3 h
# Outline: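 CHO-K1 cells were seeded at 100,000 cells/ml and pre-incubated 24 h, then exposed in duplicate to compound (1–100 μM) for 3 h at 37 °C without S9. Controls were medium, 1% DMSO and mitomycin C 0.6 µg/ml. Cells then had 21 h in 3 µg/ml cytochalasin B, followed by methanol fixation and 10% Giemsa. Micronuclei were counted in 1000 binucleated cells per well, restricted to doses with CI% decrease <55 ± 5%, and compared by χ² test.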
row,Structure (SMILES),Activity
1,Cn1cc(-c2ccc(C[C@H](O)c3ccc(-n4cccn4)cc3)c([N+](=O)[O-])c2)cn1,Non-Toxic
2,Cn1cc(-c2ccc(C[C@H](O)c3ccc(-n4cncn4)cc3)c([N+](=O)[O-])c2)cn1,Non-Toxic
